According to PubChem BioAssay AID493069 (Broad Institute, 2011):
Where “and” joins values, the source holds several entries; their conditions need not be identical. Equal values may be shown once. Results filed as inconclusive are left out. Calls of active or inactive are those of the source.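 How the source made its calls: active means growth-curve midpoint potency at or below a set limit tied to the top tested dose, or full inhibition throughout; inconclusive means flat partial inhibition between 30 and 70%, or poor fit; inactive means the rest.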

Tested on: not listed separately
Assay: growth inhibition of resistant C. albicans with fluconazole, dose response, antifungal resistance reversal project, CaCi-8 resistant strain, dry powder, set 6 (AID 493069)
Conditions: C. albicans CaCi-8 + fluconazole, Alamar Blue, 48 h; at 2.6 µM (top of the series)
Method in brief: (§1)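 System: Candida albicans CaCi-8, fluconazole-resistant clinical isolate. Medium: MOPS-buffered RPMI 1640 defined medium plus Pen/Strep. Times: compound exposure 48 h 37 °C, Alamar Blue 2 h RT. Measured by: Alamar Blue fluorescence, Ex 544/Em 590 nm.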

Row | Structure (SMILES) | growth change, negative = inhibition
1 | COc1ccc2c(c1)c1nc3n(c(=O)c1n2CC(=O)N1CCC(C)CC1)CCS3 | -12.4% (inactive)

Same assay, conditions: C. albicans CaCi-8 + fluconazole, Alamar Blue, 48 h; at 26 µM (top of the series)

Row | Structure (SMILES) | growth change, negative = inhibition
2 | O=C(Cn1c2ccc(F)cc2c2nc3n(c(=O)c21)CCS3)N1CCCCCC1 | -36.1% (inactive)
3 | O=C(Cn1c2ccccc2c2nc3n(c(=O)c21)CCCS3)c1ccc(F)cc1 | -20.3% (inactive)
4 | O=C(Cn1c2ccc(F)cc2c2nc3n(c(=O)c21)CCS3)N1CCCCC1 | -17% (inactive)
5 | CCN(CC)C(=O)Cn1c2ccccc2c2nc3n(c(=O)c21)CCS3 | 10.7% (inactive)
6 | O=C(Cn1c2ccccc2c2nc3n(c(=O)c21)CCS3)NCCc1ccc(Cl)cc1 | -16.6% (inactive)
7 | O=C(Cn1c2ccc(F)cc2c2nc3n(c(=O)c21)CCS3)N1CCCC1 | -25.5% (inactive)
8 | CCN(CC)C(=O)Cn1c2ccc(F)cc2c2nc3n(c(=O)c21)CCS3 | 3.38% (inactive)

Tested on: C. albicans CaCi-8 + fluconazole, Alamar Blue, 48 h
Assay: as above
Conditions: not given
Method in brief: as §1

Row | Structure (SMILES) | AC50
9 | O=c1c2[nH]c3ccccc3c2nc2n1CCS2 | 17.6 µM
10 | O=c1c2[nH]c3ccc(F)cc3c2nc2n1CCS2 | 5.76 µM
11 | O=C(Cn1c2ccccc2c2nc3n(c(=O)c21)CCS3)N1CCOCC1 | 4.83 µM
12 | O=C(Cn1c2ccccc2c2nc3n(c(=O)c21)CCS3)N1CCCCC1 | 3.88 µM
13 | O=C(Cn1c2ccccc2c2ccncc21)N1CCCCC1 | 26.2 µM
14 | CC1CCN(C(=O)Cn2c3ccc(F)cc3c3nc4n(c(=O)c32)CCCS4)CC1 | 22.9 µM
15 | O=C(O)Cn1nc(-c2ccccc2)c2ccccc21 | > 26 µM (inactive)
16 | CC1CCN(C(=O)Cn2c3ccccc3c3nc4n(c(=O)c32)CCS4)CC1 | 5.56 µM
17 | COC(=O)Cn1nc(-c2ccc(C)cc2)c2ccccc21 | 13.8 µM
18 | O=C(Cn1c2ccccc2c2nc3n(c(=O)c21)CCS3)N1CCCC1 | 1.43 µM and 6.75 µM
19 | COC(=O)Cn1nc(-c2ccc(Cl)cc2)c2ccccc21 | 15.8 µM
20 | COC(=O)Cn1nc(-c2ccccc2)c2ccccc21 | 4.99 µM
